Results on two molecules are retold here after PubChem BioAssay AID652255 (Vanderbilt Specialized Chemistry Center, 2013).

Activity calls are given as the source filed them. How the calls were made is not given here.

This test has as its target Proteinase-activated receptor 1 (Homo sapiens) (UniProt P25116). Description: inhibition of PAR1-AP platelet activation – cell-based, CRC, P-selectin flow cytometry, selectivity assay for PAR4 antagonist project, dose response (AID 652255). Conditions: Washed human platelets. In outline:
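Test system: washed platelets labelled with antibody / Reagent: PAR1 activating peptide (PAR1-AP) as agonist / Incubation: 5 min label, 5 min compound, 10 min agonist / Measured by: flow cytometry fluorescence intensity, 100,000 platelet-gated events, paraformaldehyde-fixed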
On the technique in general: A flow cytometer gives signals particle by particle.

Sequence of Proteinase-activated receptor 1 (Homo sapiens) (P25116 whole entry, looked up): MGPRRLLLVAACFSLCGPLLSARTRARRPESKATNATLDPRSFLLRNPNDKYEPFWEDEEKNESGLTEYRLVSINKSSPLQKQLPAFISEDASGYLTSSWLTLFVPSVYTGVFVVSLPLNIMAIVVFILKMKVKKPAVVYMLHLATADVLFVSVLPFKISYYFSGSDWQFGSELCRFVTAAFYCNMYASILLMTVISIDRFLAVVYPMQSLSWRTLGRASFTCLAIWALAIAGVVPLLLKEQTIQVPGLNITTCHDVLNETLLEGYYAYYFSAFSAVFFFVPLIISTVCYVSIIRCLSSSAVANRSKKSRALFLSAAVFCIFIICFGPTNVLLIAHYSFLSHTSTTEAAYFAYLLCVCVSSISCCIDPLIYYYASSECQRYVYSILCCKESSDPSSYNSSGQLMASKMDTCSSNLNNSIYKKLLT

`CCCOCc1c(-c2ccccc2)c2cc([N+](=O)[O-])ccc2n1C`: the IC50 entry was “inactive”.

In the case of `COc1ccc(COc2ccc(C(=O)NCCC(C)(C)C)cc2)cc1`, under “stronger effect = higher value”, the max inhibition came to 57.1%.
